# This is a sample that favours compounds with a hit; in the whole collection about 0.74% have one here.
# ASAP1 GAP inh – blocks human ASAP1-stimulated Arf1 GTP hydrolysis | Q9ULH1 | GDP FP detection | inhibition, % at 16.5 µM | actives 0.19% (n = 360,000) | AID 624377; in the data active means inhibition above about 25%;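 further: 0% = vehicle with enzyme and substrate and 100% = no enzyme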
# Target sequence (Q9ULH1 325-724 limits assumed): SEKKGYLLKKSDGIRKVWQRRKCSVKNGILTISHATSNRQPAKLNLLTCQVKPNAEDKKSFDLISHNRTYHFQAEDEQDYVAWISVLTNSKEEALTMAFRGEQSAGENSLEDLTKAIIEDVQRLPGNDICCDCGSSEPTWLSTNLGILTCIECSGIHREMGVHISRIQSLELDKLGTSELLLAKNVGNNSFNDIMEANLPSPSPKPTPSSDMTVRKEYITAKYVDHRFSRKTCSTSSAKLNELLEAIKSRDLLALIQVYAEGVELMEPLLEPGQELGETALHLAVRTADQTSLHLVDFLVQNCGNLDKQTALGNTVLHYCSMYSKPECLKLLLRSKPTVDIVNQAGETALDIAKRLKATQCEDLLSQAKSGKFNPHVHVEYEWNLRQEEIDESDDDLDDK
# DDE Tn6 FP inh – disrupts Tn6 cyclic peptide binding to fibrin D-Dimer-E complex; Fibrin DD(E) TRITC-Tn6 fluorescence polarization displacement; AID 720509; P02675; inhibition, % at 8.3 µM; actives 0.21% (n = 370,000);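 active means inhibition above a per-campaign cutoff: mean of compounds within control limits plus 3 SD, cut at about 15% in these data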;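 further: 0% = median of all compound wells on the plate and 100% = blocking peptide control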
# Tn7 DDE FP – DD(E)-Tn7 binding inhibition, primary FP screen. actives 0.13% (n = 370,000). inhibition, % at 8.3 µM. FP displacement of FITC-Tn7 peptide from fibrin DD(E); 0% = median of compound wells per plate. P02675;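 active means inhibition above the mean of compounds falling within the control limits plus 3 SD of them, cut at about 14% in these data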;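 further: 0% = plate median of compound wells and 100% = 10 µM Aha-Tn7 peptide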
#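 Assay system: Human clot-derived fibrin DD(E) complex | Buffer or medium: Tris/NaCl/CaCl2 buffer, pH 7.8 | Repeats: One replicate per compound | Benchmarks: Aha-Tn7 high control | Measure: % inhibition scaled between sample-field median and high-control FP | Schedule: 10 min plus 3 h, room temperature | Signal: Fluorescence polarization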
# ARFGAP1 inh – inhibits rat ARF GTPase activating protein 1 | Q62848 | Arfgap1-stimulated ARF1 GTP hydrolysis, GDP FP detection | inhibition, % at 16.5 µM | actives 0.26% (n = 360,000) | AID 651572;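 active means inhibition above a per-plate limit, mean inhibition of low control wells plus 3 SD, cut at about 25% in these data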;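 further: 0% = DMSO wells with enzyme and 100% = wells lacking Arfgap1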
# Target sequence (Q62848 1-136 limits assumed): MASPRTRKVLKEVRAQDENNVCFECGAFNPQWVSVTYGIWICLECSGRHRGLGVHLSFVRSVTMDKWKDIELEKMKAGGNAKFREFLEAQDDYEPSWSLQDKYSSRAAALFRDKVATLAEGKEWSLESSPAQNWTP
#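 Material – truncated rat Arfgap1 GAP domain · Buffer or medium – HEPES-based buffer, pH 7.5 · Reagent – human ARF1(Δ1-17)-GTP substrate · Dosing – 16.5 µM single point, 1.26% DMSO · Schedule – GTP hydrolysis reaction 2 h at 25 °C · Technique – GDP detection by fluorescence polarization · Benchmarks – No-Arfgap1 wells (100%) versus DMSO full-reaction wells (0%) · Repeats – single replicate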
# ARFGAP1 inh conf – rat ARFGAP1 inhibition, confirmed; shares compounds with ARFGAP1 inh; ARFGAP1-stimulated ARF1 GTP hydrolysis, GDP tracer FP; inhibition, % at 16.5 µM; actives 30% (n = 890); AID 651608;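 active means average inhibition over triplicates above the hit cutoff set in the earlier primary screen, cut at about 25% in these data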;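 further: 0% = Arfgap1 plus ARF1-GTP with DMSO and 100% = wells lacking Arfgap1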
# Starred values were filed as active, the others as inactive; . = no result given; + = active, no number.
SMILES,ASAP1 GAP inh,DDE Tn6 FP inh,Tn7 DDE FP,ARFGAP1 inh,ARFGAP1 inh conf
COc1ccc(CCNC(=O)CN(c2ccccc2OC)S(C)(=O)=O)cc1,-1,-4,6,28*,-6
COc1cccc(C(=O)Cn2c(Br)nc3c2c(=O)n(C)c(=O)n3C)c1,0,9,4,28*,5
COC[C@@H]1CCCN1c1cccc2c1S(=O)(=O)N1CC[C@@H](C1)O2,.,-6,-2,.,.
CC(NC(=O)CC1CCCCC1)c1ccccc1 (centres undefined),1,3,6,-2,.
O=C(NCc1cccnc1)c1ccc(COc2ccc(Cl)cc2)cc1,18,0,5,28*,1
O=C(CN(Cc1ccc(F)cc1)C(=O)c1csnn1)NCc1ccccc1,-1,0,-5,4,.
S=c1[nH]nc(-c2n[nH]c3c2CCC3)n1N=Cc1ccc(OCc2ccccc2)cc1,.,5,-1,.,.
O=C(NCc1ccccc1)[C@H]1CCCN1,-3,-4,5,4,.
O=C(Nc1cc([N+](=O)[O-])ccc1Cl)c1cccnc1,-10,3,4,25*,4
Cc1nn(-c2ccccc2)c(N)c1N=Nc1cccc(S(=O)(=O)N2CCOCC2)c1,5,-7,2,29*,6
COC(=O)c1sc2cc(C(F)(F)F)cnc2c1-c1ccccc1,-10,-2,-8,-7,.
O=C(N/N=C/c1cccnc1)c1cc2ccccc2o1,1,1,0,18,.
C=CCN1[C@@H](C)[C@H](c2ccccc2)Oc2cccc(NCC(C)C)c2S1(=O)=O,2,4,9,2,.
CC(=O)NC(Cc1cc(C)ccc1C)C(=O)N1CCN(C(=O)c2ccc(Br)cc2)CC1 (centres undefined),6,3,5,-9,.
CN(C)CCCn1c(=S)[nH]c2ccccc2c1=O,-15,-3,2,-8,.
C[C@@H]1CN([C@H](C)CO)C(=O)CCCn2nncc2CO[C@H]1CN(C)C(=O)Nc1ccc2c(c1)OCCO2,-13,-9,1,6,.
CCOc1ccc(Cl)cc1-c1cc(C(=O)Nc2ccc(OC)cc2OC)[nH]n1,14,3,0,60*,121*
CSCCC(NC(=O)OCc1ccccc1)C(=O)NCc1cccnc1 (centres undefined),4,-10,-3,25*,3
COC(=O)Cc1cc(=O)oc2cc(OC)ccc12,-4,1,-6,2,.
COc1ccccc1/C=N/n1cnnc1,9,-5,5,1,.
Cc1ccc(S(=O)(=O)N2CCCC(C(=O)NCCN3CCC(Cc4ccccc4)CC3)C2)cc1 (centres undefined),.,1,9,.,.
O=C(N/N=C/c1ccc(Cl)cc1)C(=O)N1CCCCCC1,3,-8,-6,25*,-6
O=C(COC(=O)/C=C/c1ccco1)NCc1ccco1,5,7,-5,-3,.
CC(=O)N1CCc2c(sc(NC(=O)c3ccc(S(=O)(=O)N(C)CC4CCCO4)cc3)c2C(N)=O)C1 (centres undefined),4,-5,4,29*,1
C[C@@H]1C[C@H]2[C@@H]3CCC4=CC(=O)C=C[C@]4(C)[C@@]3(F)[C@@H](O)C[C@]2(C)[C@@]1(O)C(=O)CO,-1,0,-5,29*,-3
SMILES,ASAP1 GAP inh,DDE Tn6 FP inh,Tn7 DDE FP,ARFGAP1 inh,ARFGAP1 inh conf
CC(C)Cc1ccc(C(C)NC(=O)Cc2ccc(S(=O)(=O)N3CCOCC3)s2)cc1 (centres undefined),1,5,4,25*,4
Cc1sc2ncnc(N3CCC(C(=O)NCC(=O)Nc4ccc(F)c(F)c4)CC3)c2c1C,-14,-3,1,25*,1
Cc1ccc(NC(=O)CN(C)C(=O)c2ccc(Sc3nncn3C)c([N+](=O)[O-])c2)cc1,3,-5,-5,+,-3
Cc1cccc(/C=N/Nc2ccc3ccccc3n2)c1,13,-10,-7,25*,3
O=C(CSc1nc2ccc(Nc3nc(N4CCOCC4)nc(N4CCOCC4)n3)cc2s1)Nc1ccccc1Cl,-6,6,-3,-3,.
COc1ccc(NC(=O)NNC(=O)COc2ccc3cc(Br)ccc3c2)cc1OC,8,-18,0,51*,85*
C=C(C)CC1(NC(C)c2ccccc2)CCCCC1 (centres undefined),12,-18,-10,31*,-1
O=C(N/N=C/C(Br)=C/c1ccccc1)c1ccncc1,-10,1,-3,3,.
COc1cccc(NC(=O)N(C)C[C@H]2OCc3cn(nn3)CCCC(=O)N([C@H](C)CO)C[C@@H]2C)c1,10,6,5,17,.
COCCN(CCOC)C(=O)[C@H](CCc1ccccc1)NC(=O)[C@H]1O[C@@H](n2cnc3c(N)ncnc32)[C@H](O)[C@@H]1O,8,-1,-5,3,.
CCCCCCCCN1C(=O)[C@H](CC(=O)NCCc2ccccc2OC)C[C@@]2(C(=O)OCC)CCCC=C12,2,6,7,8,.
CCCNC(=O)Cn1cnc2sc(C(=O)N3CCN(c4ccc(F)cc4)CC3)c(C)c2c1=O,6,-1,0,26*,4
COc1ccc2[nH]c(=O)c(CN(C(=O)c3ccncc3)C(C)C)cc2c1,13,-7,-5,-2,.
COc1cc2c(C#N)c(N3CCN(C)CC3)nc(N)c2c(N)n1,-1,-11,-2,12,.
Cc1ccc(-c2csc(C3=C(O)CN(NC(=O)c4ccc([N+](=O)[O-])cc4)C3=N)n2)cc1,14,5,6,28*,31*
CNC(=O)c1c(NC(=O)c2ccc(S(=O)(=O)N3CCCC3)cc2)sc2c1CCN(C(C)C)C2,2,3,-5,-1,.
Cc1cc(N2CCN(C(=O)OC(C)(C)C)C[C@H]2C)ccc1N1CC[C@@H](O)C1,-4,-4,-11,-1,.
O=C(C1CCCN(Cc2ccccc2F)C1)N1CCCC1 (centres undefined),-2,2,2,-9,.
O=C(COC(=O)c1ccc([N+](=O)[O-])cc1)NC12CC3CC(CC(C3)C1)C2,-8,2,1,26*,-5
C#CCN1C(=O)C(O)(CC(=O)c2cccc(OC)c2)c2ccccc21 (centres undefined),-12,3,-1,0,.
O=C(NCc1ccccc1)C(c1ccncc1)n1c(=O)c(-c2cc3ccccc3[nH]2)nc2ccccc21 (centres undefined),13,-5,0,25*,21
CC(=O)NCCc1ccc(S(=O)(=O)Nc2ccc(NC(=O)c3ccc(F)cc3)cc2)cc1,1,-7,2,29*,3
COC(=O)N/N=C/c1ccc(OS(=O)(=O)c2ccc(C)cc2)c(OC)c1,5,5,-4,37*,-4
Cc1cc(C)c(S(=O)(=O)/N=C2\C=C(Nc3ccc(C(=O)O)cc3)C(=O)c3ccccc32)c(C)c1,21,0,-2,-1,.

# Screening results: PubChem BioAssay, The Scripps Research Institute Molecular Screening Center
